Source: PubChem BioAssay (several laboratories)
In the library only some 4.8% were active in any assay of this set; here they are far more common.
Mot1-301 SUMO: blocks SUMOylation pathway, rescuing yeast Mot1-301 growth; S. cerevisiae Mot1-301 growth rescue, ATP luminescence, 38.5C; percent above DMSO median, 100 means doubled; growth rescue, % at 18.8 µM; 320,000 compounds, 1% hits; AID 2716;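 active = every valid replicate shows activation above 250% relative to neutral control wells; inactive = the rest, any valid replicate at or below 250%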
WT yeast gro inh: growth inhibition of WT yeast, mitochondrial fusion screen | mitochondrial fusion phenotypic screen, WT strain | inhibition, % at 10 µM | 190,000 compounds, 2.1% hits | AID 1362; in the data active = inhibition above about 58%; tested in S. cerevisiae
Beta cell apopt: beta cell apoptosis inhibition | INS-1E cytokine-induced death, ATP luminescence, 48 h; percent of positive-control rescue, neutral wells zero | protection from apoptosis, % (no concentration beside the values) | 300,000 compounds, 0.8% hits;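 active = Every replicate reaches about 75%, or at least half do and their mean reaches it too, limit read from the data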;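 note: higher means more ATP so stronger rescue from cytokine killing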
Efflux pump inh: antifungal efflux pump inhibition, Nile Red retention. S. cerevisiae Candida pump triplex. inhibition, % at 10 µM. 330,000 compounds, 0.44% hits;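 active = plate passing quality check with inhibition over a set limit, or well fluorescence over plate mean plus 4 SD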;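 note: Nile Red retained in pooled yeast measured as flow cytometry median fluorescence; higher means more Nile Red kept so more efflux inhibition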
T cruzi inh: T. cruzi replication inhibition; T. cruzi beta-gal in NIH3T3, luminescence, 90 h; inhibition, % (no concentration beside the values); 300,000 compounds, 1.4% hits;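 active = mean inhibition across valid replicates above about 55%, limit read from the data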;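 note: signal also drops with host cell toxicity which is not excluded here; higher percent means less beta-gal luminescence so fewer parasites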
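System – NIH/3T3 host cells with β-galactosidase reporter T. cruzi · Doses – single 50 nL compound addition per well in DMSO · Reagent – 5000 T. cruzi trypomastigotes/well · Medium – Low-serum DMEM with 2% FBS · Timing – ≥90 h infection period, 3 h prior cell attachment · Evaluation – parasite load inhibition, % · Technique – GalScreen luminescence, 60 min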
CSC inhib: blocks cancer stem cells; cancer stem cell-like cells viability, luminescence; inhibition, % at 7.5 µM; 300,000 compounds, 1.1% hits; in the data active = inhibition above about 75%; tested in HMLE shEcad cells
Hits are given with their value.

What do the screens show for `CCN1CCN(c2nc(-c3ccccc3)nc3ccccc23)CC1`?
Mot1-301 SUMO: inactive; WT yeast gro inh: inactive; Beta cell apopt: inactive; Efflux pump inh: inactive; T cruzi inh: inactive; CSC inhib: inactive

How did CN(C)/N=C/C=C1\CCC/C(=C\c2ccc(F)c(F)c2)C1=O do in these assays?
Mot1-301 SUMO: inactive; WT yeast gro inh: inactive; Beta cell apopt: inactive; Efflux pump inh: inactive; T cruzi inh: inactive; CSC inhib: 85

Results for O=C(O)/C=C/c1ccc2c(-c3ccccc3)onc2c1 ?
Mot1-301 SUMO: inactive; WT yeast gro inh: inactive; Beta cell apopt: inactive; Efflux pump inh: inactive; T cruzi inh: inactive; CSC inhib: inactive

Results for CCCc1ccc(C(=O)NNc2ccc(F)cc2)cc1 ?
Mot1-301 SUMO: 289; Beta cell apopt: inactive; Efflux pump inh: inactive; CSC inhib: 94

How did CCNc1nc(N2CCCC2)nc(N2CCCC2)n1 do in these assays?
Mot1-301 SUMO: inactive; WT yeast gro inh: inactive; Beta cell apopt: inactive; Efflux pump inh: inactive; T cruzi inh: inactive; CSC inhib: inactive

How did COc1ccc(-n2c(-c3ccc(Cl)cc3)c[n+]3c2CCc2ccccc2-3)cc1 do in these assays?
Mot1-301 SUMO: inactive; WT yeast gro inh: inactive; Beta cell apopt: 110; Efflux pump inh: inactive; T cruzi inh: 74; CSC inhib: inactive

How did Cc1ccccc1CSc1ccc(-c2ccc3c(c2)OCO3)nn1 do in these assays?
Mot1-301 SUMO: inactive; WT yeast gro inh: inactive; Beta cell apopt: inactive; Efflux pump inh: inactive; T cruzi inh: inactive; CSC inhib: 87

What do the screens show for `O=C(CCl)N(C/C=C/c1ccccc1)c1ccc2c(c1)OCCO2`?
Mot1-301 SUMO: inactive; WT yeast gro inh: inactive; Beta cell apopt: inactive; Efflux pump inh: inactive; T cruzi inh: 93; CSC inhib: inactive

What do the screens show for `O=C1Nc2ccccc2/C1=C/c1cccnc1`?
Mot1-301 SUMO: inactive; WT yeast gro inh: inactive; Beta cell apopt: inactive; Efflux pump inh: inactive; T cruzi inh: inactive; CSC inhib: inactive

Results for CC(C)(C)c1ccc(C(=O)CC(Sc2ccc(Cl)cc2)C(=O)O)cc1 (configuration not stated) ?
Mot1-301 SUMO: 533; WT yeast gro inh: inactive; Beta cell apopt: inactive; Efflux pump inh: inactive; T cruzi inh: 60; CSC inhib: 79

How did Cc1ccc(SCc2cc(=O)n3ccsc3n2)c(C)c1 do in these assays?
Mot1-301 SUMO: inactive; WT yeast gro inh: inactive; Beta cell apopt: inactive; Efflux pump inh: inactive; T cruzi inh: inactive

How did CCc1cccc(C)c1NC(=O)C1CCN(C(=O)c2ccc([N+](=O)[O-])cc2)CC1 do in these assays?
Mot1-301 SUMO: inactive; WT yeast gro inh: inactive; Beta cell apopt: inactive; Efflux pump inh: inactive; T cruzi inh: inactive; CSC inhib: inactive

How did S=C(Nc1ccccc1)Nc1nc2ccccc2n1CCOc1ccccc1 do in these assays?
Mot1-301 SUMO: inactive; WT yeast gro inh: inactive; Beta cell apopt: inactive; Efflux pump inh: inactive; T cruzi inh: inactive; CSC inhib: 98.4

Results for CC1(C)CC(c2nc(-c3ccc([N+](=O)[O-])cc3)cs2)CCO1 (configuration not stated) ?
Mot1-301 SUMO: inactive; WT yeast gro inh: inactive; Beta cell apopt: inactive; Efflux pump inh: inactive; T cruzi inh: inactive; CSC inhib: inactive

Results for CC(=O)c1c(C)[nH]c(C2=NNC(=NCc3ccccc3)SC2)c1C ?
Mot1-301 SUMO: inactive; WT yeast gro inh: inactive; Beta cell apopt: inactive; Efflux pump inh: inactive; T cruzi inh: inactive; CSC inhib: inactive

Results for C/C(=C/C(=O)O)C(=O)Nc1cccc(C(F)(F)F)c1 ?
Mot1-301 SUMO: inactive; WT yeast gro inh: inactive; Beta cell apopt: inactive; Efflux pump inh: inactive; T cruzi inh: inactive; CSC inhib: inactive

Results for CCC(C)(C)n1nnnc1CN(Cc1ccc(Cl)cc1)Cc1ccco1 ?
Mot1-301 SUMO: inactive; WT yeast gro inh: inactive; Beta cell apopt: inactive; Efflux pump inh: inactive; T cruzi inh: inactive; CSC inhib: inactive

What do the screens show for `CCOC(=O)N1CCN(C(=O)C(=O)c2cn(CC(=O)N3CCCCCC3)c3ccccc23)CC1`?
Mot1-301 SUMO: inactive; Beta cell apopt: inactive; Efflux pump inh: inactive; T cruzi inh: inactive; CSC inhib: inactive

How did Cc1ccc(N=CC=C2OC(C)(C)C(C)(C)O2)c(C)c1 do in these assays?
Mot1-301 SUMO: inactive; WT yeast gro inh: inactive; Beta cell apopt: inactive; Efflux pump inh: inactive; T cruzi inh: inactive; CSC inhib: inactive

How did CCOC(=O)Nc1ccc2c(c1)N(C(=O)CCN(C)C)c1ccccc1S2 do in these assays?
Mot1-301 SUMO: inactive; WT yeast gro inh: inactive; Beta cell apopt: inactive; Efflux pump inh: inactive; T cruzi inh: 85.2; CSC inhib: inactive

What do the screens show for `Cc1nn(-c2ccc(N3CCOCC3)nn2)c(C)c1CCC(=O)NCc1ccc(F)cc1`?
Mot1-301 SUMO: inactive; Beta cell apopt: inactive; Efflux pump inh: inactive; T cruzi inh: inactive; CSC inhib: inactive
